ChEMBL document CHEMBL1122233, “Antihypertensive 9-substituted 1-oxa-4,9-diazaspiro[5.5]undecan-3-ones” (J Med Chem, 1983)

Assays:
Rattus norvegicus [1] = experiment: Percentage fall in systolic blood pressure after 3 hr at 25 mg/kg given perorally; assay type: functional, Artery; settings: route oral
In short: (§1)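 Male Okamoto-Aoki spontaneously hypertensive rats, trained, in groups of four matched for mean systolic pressure; five treated groups and one vehicle control run concurrently. Oral dosing in water (solution or suspension, 0.1 mL/10 g) on two consecutive mornings. On day 2, rats were restrained at 30.0 ± 1.0 °C and tail-cuff systolic pressure recorded at 1–4 h; percent fall versus control, 1-tail t test, p ≤ 0.05.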

Rattus norvegicus [2] = experiment: Percentage fall in systolic blood pressure after 4 hr at 6.25 mg/kg given perorally; assay type: functional, organism-based; set-up: dose 6.25 mg/kg; settings: Artery; in short: as §1
Rattus norvegicus [3] = experiment: Percentage fall in systolic blood pressure after 1 hr at 25 mg/kg given perorally; assay type: functional, Artery; settings: route oral; in short: as §1
Rattus norvegicus [4] = experiment: Percentage fall in systolic blood pressure after 2 hr at 25 mg/kg given perorally; assay type: functional, Artery; settings: route oral; in short: as §1
Rattus norvegicus [5] = experiment: Percentage fall in systolic blood pressure after 1 hr at 6.25 mg/kg given perorally; assay type: functional, Artery; settings: route oral
In short: (§2)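 Male Okamoto-Aoki SHR, four per group, with a concurrent vehicle control group. Oral dosing in water (0.1 mL/10 g) on two consecutive mornings. After the day-2 dose, rats were restrained in a 30 °C chamber. Tail-cuff systolic pressure was taken at 1-4 h from four traces per rat. Result is % decrease versus control mean, by 1-tailed t test, p ≤ 0.05.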

Rattus norvegicus [6] = experiment: Percentage fall in systolic blood pressure after 2 hr at 6.25 mg/kg given perorally; assay type: functional, Artery; settings: route oral; in short: as §1
Rattus norvegicus [7] = experiment: Percentage fall in systolic blood pressure after 3 hr at 6.25 mg/kg given perorally; assay type: functional, Artery; settings: route oral; in short: as §1
Rattus norvegicus [8] = experiment: Percentage fall in systolic blood pressure after 4 hr at 25 mg/kg given perorally; assay type: functional, Artery; settings: route oral; in short: as §1
Rattus norvegicus [9] = experiment: Percentage fall in systolic blood pressure after 4 hr at 1.25 mg/kg given perorally; assay type: functional, Artery; settings: route oral; in short: as §1
Rattus norvegicus [10] = experiment: Percentage fall in systolic blood pressure after 2 hr at 1.25 mg/kg given perorally; assay type: functional, Artery; settings: route oral; in short: as §1
Rattus norvegicus [11] = experiment: Percentage fall in systolic blood pressure after 3 hr at 0.31 mg/kg given perorally; assay type: functional, Artery; settings: route oral; in short: as §1
Rattus norvegicus [12] = experiment: Percentage fall in systolic blood pressure after 2 hr at 0.31 mg/kg given perorally; assay type: functional, Artery; settings: route oral; in short: as §1
Rattus norvegicus [13] = experiment: Percentage fall in systolic blood pressure after 1 hr at 0.31 mg/kg given perorally; assay type: functional, Artery; settings: route oral; in short: as §1
Rattus norvegicus [14] = experiment: Percentage fall in systolic blood pressure after 1 hr at 1.25 mg/kg given perorally; assay type: functional, Artery; settings: route oral; in short: as §1
Rattus norvegicus [15] = experiment: Percentage fall in systolic blood pressure after 3 hr at 1.25 mg/kg given perorally; assay type: functional, Artery; settings: route oral; in short: as §1
Rattus norvegicus [16] = experiment: Percentage fall in systolic blood pressure after 4 hr at 0.31 mg/kg given perorally; assay type: functional, Artery; settings: route oral; in short: as §1
Rattus norvegicus [17] = experiment: Percentage fall in systolic blood pressure after 4 hours at 50 mg/kg given perorally; assay type: functional, organism-based; set-up: dose 50 mg/kg; settings: Artery; in short: as §2
Rattus norvegicus [18] = experiment: Percentage fall in systolic blood pressure after 2 hours at 50 mg/kg given perorally.; assay type: functional, Artery; settings: route oral; in short: as §1
Rattus norvegicus [19] = experiment: Percentage fall in systolic blood pressure after 1 hr at 50 mg/kg given perorally; assay type: functional, organism-based; set-up: dose 50 mg/kg; settings: Artery; in short: as §1
Rattus norvegicus [20] = experiment: Percentage fall in systolic blood pressure after 3 hours at 50 mg/kg given perorally; assay type: functional, organism-based; set-up: dose 50 mg/kg; settings: Artery; in short: as §2

O=C1COC2(CCN(CC3COc4ccccc4O3)CC2)CN1 (stereo not given)
Decrease in SBP (Rattus norvegicus [1]): 40% | Decrease in SBP (Rattus norvegicus [2]): Not significant | Decrease in SBP (Rattus norvegicus [3]): 53% | Decrease in SBP (Rattus norvegicus [4]): 49% | Decrease in SBP (Rattus norvegicus [5]): 38% | Decrease in SBP (Rattus norvegicus [6]): 36% | Decrease in SBP (Rattus norvegicus [7]): 21% | Decrease in SBP (Rattus norvegicus [8]): 38%

COc1cc2nc(N3CCN(C(=O)c4ccco4)CC3)nc(N)c2cc1OC [PRAZOSIN]
Decrease in SBP (Rattus norvegicus [9]): 31% | Decrease in SBP (Rattus norvegicus [10]): 46% | Decrease in SBP (Rattus norvegicus [11]): 21% | Decrease in SBP (Rattus norvegicus [12]): 31% | Decrease in SBP (Rattus norvegicus [13]): 19% | Decrease in SBP (Rattus norvegicus [14]): 26% | Decrease in SBP (Rattus norvegicus [15]): 36% | Decrease in SBP (Rattus norvegicus [16]): 26%

O=C1COC2(CCN(CC(O)COc3ccccc3)CC2)CN1 (stereo not given)
Decrease in SBP (Rattus norvegicus [17]): Not significant | Decrease in SBP (Rattus norvegicus [18]): 18% | Decrease in SBP (Rattus norvegicus [19]): Not significant | Decrease in SBP (Rattus norvegicus [20]): Not significant
